Rows were chosen to be rich in hits. Some 2.9% of all compounds tested hit in one or more screens of this group.
TRPC6 inh – mouse TRPC6 channel inhibitors, primary screen, cell-based, HEK293, membrane potential dye; ACh-evoked depolarization; active compounds read low; B-score at 10 µM; 1.1% of 310,000 active;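 active = B-score under library mean minus 3 SD, initial fluorescence not abnormally high, positive integrated signal ratio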;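 note: B-score derived from integrated fluorescence ratio over the kinetic read; more negative B-score means stronger inhibition of depolarization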
TRPC6 act – mouse TRPC6 channel activators, primary screen, cell-based, HEK293, membrane potential dye; Short transient receptor potential channel 6 (Mus musculus), Q61143; HEK293-TRPC6 membrane potential dye fluorescence; active compounds read high; B-score at 10 µM; 0.13% of 310,000 active; AID 2550, 2010;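 active = B-score of the integrated fluorescence ratio above library mean plus 3 SD, and starting fluorescence ratio within library mean plus 5 SD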;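 note: higher score means more depolarization so channel activation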
TRPC4 act – activators of mouse TRPC4 channel, primary screen, Fluo4 calcium, HEK293 TRPC4beta/mu-opioid cells. Short transient receptor potential channel 4 (Mus musculus), Q9QUQ5. B-score at 10 µM. Fluo4 calcium fluorescence; active compounds read high. 0.49% of 310,000 active. AID 2237, 2010;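 active = B-score above 5 SD of library B-scores, and initial fluorescence ratio not above library mean plus 5 SD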;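 note: positive B-score marks a calcium rise read as TRPC4 activation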
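System: HEK293 cells stably co-expressing mouse TRPC4beta and mu-opioid receptor; Schedule: Fluo4 dye loading 45 min at room temperature, 110 s recording; Detection: Fluo4 fluorescence, kinetic; Evaluation: B-scored integrated calcium fluorescence ratio; Controls: buffer (low) and maximal DAMGO (high).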
TRPC4 potent – positive allosteric modulators of TRPC4, primary screen, cell-based, mouse TRPC4beta, HEK293 mu-opioid, Fluo-4 calcium | Short transient receptor potential channel 4 (Mus musculus), Q9QUQ5 | DAMGO EC20, Fluo-4 Ca2+ flux; active compounds read high | B-score at 10 µM | 0.42% of 310,000 active | AID 2227, 2009;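 active = B-score of calcium response area above 5 SD of library B-scores, with initial fluorescence ratio within 5 SD of library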;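 note: B-score of integrated fluorescence ratio over time as area under calcium response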
Kir21 inh – inhibitors of mouse Kir2.1 inward-rectifier potassium channel; HEK293-Kir2.1, FluxOR thallium flux fluorescence; active compounds read low; Inward rectifier potassium channel 2 (Mus musculus), P35561; B-score at 10 µM; 0.85% of 310,000 active;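 active = fluorescence ratio B-score at or below minus 3 SD of library scores, with starting-brightness B-score within 2 SD, cut at about -4.2 in these data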;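 note: channel flux triggered by added potassium and thallium sulfate stimulus; B-score of peak minus minimum fluorescence over baseline after thallium stimulus; more negative B-score means stronger Kir2.1 block with less thallium influx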
Target sequence (P35561 whole entry, looked up): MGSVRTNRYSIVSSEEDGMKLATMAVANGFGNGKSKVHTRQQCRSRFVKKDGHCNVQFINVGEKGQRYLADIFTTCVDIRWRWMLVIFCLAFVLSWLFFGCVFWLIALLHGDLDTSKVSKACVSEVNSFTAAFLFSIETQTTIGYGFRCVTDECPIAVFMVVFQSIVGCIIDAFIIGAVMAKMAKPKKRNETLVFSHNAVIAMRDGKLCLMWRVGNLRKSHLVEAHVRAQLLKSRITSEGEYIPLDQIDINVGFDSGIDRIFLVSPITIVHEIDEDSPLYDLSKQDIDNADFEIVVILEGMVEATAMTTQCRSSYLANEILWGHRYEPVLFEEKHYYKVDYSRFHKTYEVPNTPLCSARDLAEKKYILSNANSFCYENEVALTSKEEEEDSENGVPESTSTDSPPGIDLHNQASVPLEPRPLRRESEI
TRPC4 inh – inhibitors of mouse TRPC4 channel, primary screen, Fluo4 calcium, HEK293 TRPC4beta/mu-opioid cells. Short transient receptor potential channel 4 (Mus musculus), Q9QUQ5. DAMGO-evoked Fluo4 calcium flux; active compounds read low. B-score at 10 µM. 0.39% of 300,000 active;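 active = B-score over 3 SD under the library average, no early fluorescence shift, positive overall ratio signal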
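material = TRPC4beta/mu-opioid receptor HEK293 cell line | probe or stimulus = sequential submaximal and maximal DAMGO stimulation | compound dosing = one concentration per compound | measured by = Fluo4 Ca2+ flux fluorescence | evaluation = integrated fluorescence ratio relative to baseline, converted to per-well B score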
TRPC4 spec 2 – mouse TRPC4 off-target activity of TRPC6 inhibitors, second screen; HEK293 TRPC4/MOR, membrane potential dye fluorescence; channel activated by saturating DAMGO dose; 42% of 920 active; inhibition, % at 10 µM; shares compounds with TRPC6 inh; AID 2776;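 active = compounds whose fluorescence signal differed from control wells by over 3 SD, either direction, in both duplicate plates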
TRPC4 spec – mouse TRPC4 modulation by TRPC6 hits, confirmation, selectivity assay for TRPC6 inhibitor project, cell-based, HEK293 TRPC4/mu-opioid, membrane potential dye | shares compounds with TRPC6 inh | 61% of 920 active | membrane potential fluorescence | activity change, negative = inhibition, % at 10 µM;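 active = rise or fall in signal beyond 3 SD of buffer-only wells in both replicate plates, either sign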;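 note: integrated kinetic ratio of fluorescence range over baseline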
HEK293 MPD ctr 2-1 – nonspecific membrane potential effects, parental HEK293, confirmation, counter-screen for TRPC6 inhibitor project, cell-based, second counter screen; shares compounds with TRPC6 inh; parental HEK293 membrane potential dye fluorescence; maximal acetylcholine challenge after compound addition; signal change vs control, % at 10 µM; 31% of 920 active;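 active = membrane potential signal moving either way by over 3 SD of the maximum-effect control, in both duplicate plates, meaning non-specific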
HEK293 MPD ctr-1 – membrane potential modulation in parental HEK293, confirmation, counter-screen for TRPC6 inhibitor project, cell-based. shares compounds with TRPC6 inh. parental HEK293 membrane potential dye fluorescence. membrane potential signal change, % at 10 µM. 60% of 920 active. AID 2780, 2010;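 active = membrane potential signal shifting up or down by more than 3 SD of buffer-only wells, on both duplicate plates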
HEK293 MPD ctr-2 – parental HEK293 membrane potential modulation, confirmation, counter-screen for TRPC6 modulator project, cell-based. shares compounds with TRPC6 inh. membrane potential dye fluorescence. membrane potential signal change, % at 10 µM. 51% of 2,400 active;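 active = membrane potential signal moves up or down beyond 5 SD from buffer-only wells, on both duplicate plates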
HEK293 MPD ctr 2-2 – parental HEK293 nonspecific activity of TRPC6 modulators, second screen. shares compounds with TRPC6 inh. 14% of 2,400 active. inhibition, % at 10 µM. membrane potential dye fluorescence; after compound, maximal acetylcholine stimulation. AID 488926;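 active = membrane potential signal drops by more than 5 SD from the mean control signal, in both duplicate plates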;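 note: plate controls were acetylcholine ECmax control wells for no effect and buffer only wells for full effect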
TRPC4 ctr mod – TRPC4 modulation by TRPC6 hit compounds, confirmation, selectivity assay for TRPC6 modulator project, cell-based, HEK293 TRPC4/mu-opioid, membrane potential dye, mouse | shares compounds with TRPC6 inh | membrane potential fluorescence | percent change from control (negative = decrease, positive = increase), % at 10 µM | 69% of 2,400 active;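 active = membrane potential signal moved up or down beyond 5 SD of buffer control wells, in both duplicate plates, actives on both sides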;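 note: plate controls were assay buffer wells for no effect and DAMGO maximal-effect wells for full effect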
TRPC4/MOR inh 2 – second check of whether TRPC6 modulators also affect mouse TRPC4; HEK293 TRPC4/mu-opioid, membrane potential dye fluorescence; stimulated with maximal-effect DAMGO; shares compounds with TRPC6 inh; inhibition, % at 10 µM; 55% of 2,400 active;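 active = drop in membrane potential signal beyond 5 SD of the control wells in both duplicate plates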;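 note: TRPC4 counter screen for TRPC6 hits run under conditions tuned for TRPC6 not TRPC4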
TRPC6 block conf – mouse TRPC6 channel inhibitors, confirmation, HEK293 cells, membrane potential dye, duplicate; 43% of 3,300 active; shares compounds with TRPC6 inh; ACh-evoked depolarization; inhibition, % at 10 µM;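 active = fluorescence ratio falls more than 5 SD below the full-stimulation control mean, in both duplicate runs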;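 note: integrated fluorescence ratio of peak minus minimum over baseline after agonist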
TRPC6 act confirm – mouse TRPC6 channel activators, confirmation, HEK293 cells, membrane potential dye, duplicate; shares compounds with TRPC6 inh; HEK293-TRPC6 membrane potential dye fluorescence, FDSS; activation, % at 10 µM; 11% of 2,800 active; AID 488961, 2010;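 active = ratio signal rise beyond 5 SD above unstimulated control wells' mean, seen in both duplicate runs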;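 note: plate controls were buffer EC0 wells for no effect and acetylcholine ECmax response for full effect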
* marks the source's active call; other numbers are inactive results; i = inactive; . = not tested or not shown; ! = repeats disagree.

SMILES	TRPC6 inh	TRPC6 act	TRPC4 act	TRPC4 potent	Kir21 inh	TRPC4 inh	HEK293 MPD ctr-2	HEK293 MPD ctr 2-2	TRPC4 ctr mod	TRPC4/MOR inh 2	TRPC6 block conf	TRPC6 act confirm	others
CC(N)Cc1cn(Cc2ccccc2)c2ccccc12 (stereo unspecified)	i	i	i	i	-0.78	i	.	.	.	.	.	.
O=C1NC(=O)C(=Cc2ccc(-c3ccc(F)cc3O)o2)C(=O)N1	i	i	i	i	0.6	i	.	.	.	.	.	.
COc1ccccc1CN1CCCC(C(=O)c2ccccc2SC)C1 (stereo unspecified)	i	i	i	i	-0.04	i	.	.	.	.	.	.
COCCCn1c(-c2ccc(OC)cc2)cc(C(=O)NC2CCCCCCC2)c1C	i	i	i	i	-1.1	i	.	.	.	.	.	.
OC(c1cccc(Cl)c1)(c1cccc(Cl)c1)C1CN2CCC1CC2 (stereo unspecified)	-8*	i	i	i	-4.7*	i	i	i	10%*	i	70%*	i
O=C1CCCN1CC#CCN1CCCC1	-5.9*	i	i	i	-1.1	i	i	i	i	i	49%*	.
CC(C)CN1CCN(Cc2ccc(F)cc2Cl)CC1CCO (stereo unspecified)	i	i	i	i	-0.4	i	.	.	.	.	.	.
CCN(CC)CCCOC(=O)C(OC)(c1ccccc1)c1ccccc1	-6.4*	i	i	i	-0.43	i	153%*	78%*	34%*	i	61%*	.
CN1CCN(c2ccc3c(c2)S(=O)(=O)c2ccccc2C3=O)CC1	-5.3*	i	i	i	-1.6	i	90%*	i	-52%*	32%*	i	i
CC(=O)OCC[N+](C)(C)C	-7.9*	15*!	125*	i	-0.72	i	133%*!	66%*!	44%*	i	70%*	124%*	TRPC4 spec 2=i;TRPC4 spec=37%*;HEK293 MPD ctr 2-1=i;HEK293 MPD ctr-1=4.2%*
O=C(NC1CN2CCC1CC2)c1cc(Cl)c([N+](=O)[O-])c2nc[nH]c12 (stereo unspecified)	-5.9*	i	i	i	0.09	i	-218%*	i	-33%*	i	i	i
CC[n+]1c(/C=C/N(C)c2ccccc2)sc2ccc(Cl)cc21	-6.3*	i	i	i	0.38	i	i	96%*	i	36%*	46%*	i
CC[n+]1c(SC)ccc2cc(OC)ccc21	-5.2*	i	i	i	-0.58	i	-206%*	85%*	-30%*	54%*	58%*	i
CC(C)OCCCNC(=O)c1c(N)n(CC2CCCO2)c2nc3ccccc3nc12 (stereo unspecified)	-5*	i	i	i	1.7	i	124%*	i	23%*	i	i	.
CCOC(=O)C(O)(c1ccc(N(CC)C(=O)COc2ccccc2)cc1)C(F)(F)F (stereo unspecified)	-5*	i	i	i	-1.3	i	i	i	i	i	i	i
O=C(Nc1cccc(C(F)(F)F)c1)OC1CN2CCC1CC2 (stereo unspecified)	-6.5*	i	i	i	-1.6	i	i	i	i	i	54%*	i
COc1ccc(Cc2c(O)[nH]c(=O)[nH]c2=O)c(OC)c1	i	16*	i	i	-1.5	i	i	i	i	i	i	i
COc1ccccc1[As](=O)(O)CC(O)COc1ccc(Cl)cc1Cl (stereo unspecified)	i	i	i	i	0.09	i	.	.	.	.	.	.
Cc1ccc2c(c1)C1CN(C)CCC1N2C(=O)c1ccc(Br)o1 (stereo unspecified)	i	i	i	i	0.01	i	.	.	.	.	.	.
CN1CCN(/N=C/c2c(O)n(Cc3ccc(F)cc3)c(=O)[nH]c2=O)CC1	i	i	i	i	-0.02	i	.	.	.	.	.	.
